Measured values from ChEMBL document CHEMBL3425510, “Discovery of bisamide-heterocycles as inhibitors of scavenger receptor BI (SR-BI)-mediated lipid uptake” (Bioorg Med Chem Lett, 2015).
≈ marks a conversion by molar mass, not a printed value. Calls of active or inactive are those of the source. The rule behind the calls is not given here.

Key:
[1] = target: T1, Scavenger receptor class B member 1 (Mus musculus, UniProt Q61009); assay: Inhibition of mouse SR-BI isoform 1 expressed in CHO cells assessed as reduction in transfer of fluorescent lipid DiI from human HDL particles into cells by fluorescence assay; format: cell-based
T1 sequence (Q61009 whole entry): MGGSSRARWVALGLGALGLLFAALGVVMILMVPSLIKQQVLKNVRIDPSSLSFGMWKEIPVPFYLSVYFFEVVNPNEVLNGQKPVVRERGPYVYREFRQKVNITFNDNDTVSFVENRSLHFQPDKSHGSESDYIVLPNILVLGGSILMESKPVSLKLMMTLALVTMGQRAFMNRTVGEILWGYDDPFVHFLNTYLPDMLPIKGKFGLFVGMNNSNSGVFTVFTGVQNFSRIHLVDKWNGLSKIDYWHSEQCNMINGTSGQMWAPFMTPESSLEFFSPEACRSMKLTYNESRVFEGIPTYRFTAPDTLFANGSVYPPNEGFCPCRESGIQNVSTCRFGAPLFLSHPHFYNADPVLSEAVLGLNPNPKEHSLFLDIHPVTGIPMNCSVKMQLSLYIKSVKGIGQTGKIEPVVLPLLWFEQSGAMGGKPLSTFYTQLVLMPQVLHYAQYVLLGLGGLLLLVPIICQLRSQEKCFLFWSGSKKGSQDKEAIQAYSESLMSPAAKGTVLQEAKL
In short: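 ldlA[mSR-BI] cells (CHO, lacking LDL receptor, overexpressing mouse SR-BI), 10,000 per well, plated overnight in F12K/5% FCS. Medium swapped to Ham's F12/0.5% fatty acid-free BSA/25 mM HEPES pH 7.4 with DiI-HDL at 10 μg protein/ml final. Compound pinned in, 3 h at 37 °C, then two PBS (+Ca/Mg) washes. Bottom-read fluorescence; normalized to DMSO and 1 μM BLT-1.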

[2] = Aqueous solubility in PBS buffer with 1% DMSO at 100 uM incubated for 24 hrs by UPLC-MS method; format: physicochemical
In short: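 Duplicate samples at 100 μM in PBS pH 7.4 with 1% DMSO, plus matching samples in 100% DMSO. Shaken 250 rpm for 24 h at room temperature. Quantified by UPLC-MS with SIR detection on a single quadrupole; PBS response fitted to a two-point calibration made from the DMSO samples.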

CHO [3] = assay: Cytotoxicity against CHO cells after 24 hrs; format: cell-based, Cricetulus griseus; conditions: chinese hamster
[4] = target: T1, Scavenger receptor class B member 1; assay: Inhibition of mouse SR-BI isoform 1 expressed in CHO cells assessed as increase in binding of Alexa-488-labeled HDL particles to cells; format: cell-based
In short: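 ldlA[mSR-BI] cells (LDL receptor-deficient CHO overexpressing mouse SR-BI), 10,000/well in Ham's F12K/5% FCS, grown overnight. Medium swapped for Ham's F12/0.5% fatty acid-free BSA/25 mM HEPES pH 7.4 containing 10 ug/mL Alexa 488-HDL (dye bound covalently to apolipoprotein). Compounds pinned in, 1 uM BLT-1 as positive control, 3 h at 37°C. Cells washed twice with PBS (+Ca/Mg), bottom-read fluorescence, normalised to DMSO and BLT-1 wells.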

[5] = Stability in mouse plasma assessed as compound remaining at 5 uM after 5 hrs at 37 degC by UPLC-MS method; format: ADME, cell-free; conditions: read-out: Stability
In short: (§1)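 Plasma (human or mouse) diluted 50/50 with PBS pH 7.4, compound at 5 μM (0.95% acetonitrile, 0.05% DMSO). Run in duplicate, shaken 250 rpm at 37 °C. Sampled at 0 and 5 h; analysed by UPLC-MS with SIR detection.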

CHO [6] = assay: Inhibition of general receptor-mediated endocytosis in SR-BI isoform 1 expressing CHO cells assessed as effect on endocytosis of Alexa-594-labeled transferrin up to 35 uM; format: functional, cell-based; conditions: Cricetulus griseus
[7] = Stability in human plasma assessed as compound remaining at 5 uM after 5 hrs at 37 degC by UPLC-MS method; format: ADME, cell-free; conditions: read-out: Stability; in short: as §1
[8] = Stability in human liver microsomes assessed as compound remaining at 1 uM in presence of NADPH at 37 degC after 1 hr by UHPLC-MS method; format: ADME; conditions: read-out: Stability
In short: (§2)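 Liver microsomes (human or mouse) in PBS pH 7.4, final 1 μM compound, 0.3 mg/mL microsomes, 0.5 mM NADPH, 1% DMSO. Run in duplicate at 37 °C with 250 rpm shaking. Sampled at 0 and 1 h.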

[9] = Stability in mouse liver microsomes assessed as compound remaining at 1 uM in presence of NADPH at 37 degC after 1 hr by UHPLC-MS method; format: ADME; conditions: read-out: Stability; in short: as §2

Row | SMILES | IC50 [1] | further results
1 | CC(C(=O)NC1CCCC1)N(C(=O)Cn1nnc(-c2cccc(F)c2)n1)C1CCCCC1 (stereo not drawn) | 380 nM | 
2 | CC(C(=O)NC1CCCC1)N(C(=O)Cn1nnc(-c2ccc3c(c2)OCO3)n1)C1CCOCC1 (stereo not drawn) | 840 nM | 
3 | CC(C(=O)NC1CCCC1)N(C(=O)Cn1nnc(-c2ccc(Cl)cc2)n1)C1CCCCC1 (stereo not drawn) | 170 nM | 
4 | COc1ccc(-c2nnn(CC(=O)N(C3CCCCC3)C(C(=O)NC3CCCC3)C(C)C)n2)cc1OC (stereo not drawn) | > 25000 nM | 
5 | CC(C(=O)NC1CCCC1)N(C(=O)Cn1nnc(-c2ccccc2Cl)n1)C1CCCCC1 (stereo not drawn) | 3800 nM | 
6 | COc1ccc(-c2nc(CC(=O)N(C3CCCCC3)C(C)C(=O)NC3CCCC3)co2)cc1OC (stereo not drawn) | 130 nM | 
7 | COc1ccc(-c2nnn(CC(=O)N(C3CCCCC3)C(C)C(=O)N3CCCCC3)n2)cc1OC (stereo not drawn) | 7100 nM | 
8 | Cc1ccc(-c2nnn(CC(=O)N(C3CCCCC3)C(C)C(=O)NC3CCCC3)n2)cc1 (stereo not drawn) | 490 nM | 
9 | COc1ccc(-c2nnn(CC(=O)N(C3CCCCC3)C(C)C(=O)NC(C)(C)C)n2)cc1OC (stereo not drawn) | 17000 nM | 
10 | COc1ccc(-c2nnn(CC(=O)N(C3CCCCC3)C(C)C(=O)NC(C)C)n2)cc1OC (stereo not drawn) | 810 nM | 
11 | COc1ccc(-c2nnn(CC(=O)N(C3CCCCC3)C(C)C(=O)NC3CCCCC3)n2)cc1OC (stereo not drawn) | 200 nM | 
12 | COc1ccc(-c2nnn(CC(=O)N(C3CCCCC3)C(C)(C)C(=O)NC3CCCC3)n2)cc1OC | 19000 nM | 
13 | O=C(CN(C(=O)Cn1nnc(-c2ccc3c(c2)OCO3)n1)C1CCCCC1)NC1CCCC1 | 26 nM | 
14 | CC(C(=O)NC1CCCC1)N(C(=O)Cn1nnc(-c2ccc3c(c2)OCO3)n1)C1CCCCC1 (stereo not drawn) | 27 nM | 
15 | COc1ccc(-c2nnn(CC(=O)N(C3CCCCC3)C(C)C(=O)NC3CCCC3)n2)cc1OC (stereo not drawn) | 55 nM | solubility kinetic at 24 h, 100 µM [2]: 114 µM (≈ 55.2 µg/mL); Activity (CHO [3]): Non-toxic
16 | COc1ccc(-c2cc(CC(=O)N(C3CCCCC3)C(C)C(=O)NC3CCCC3)no2)cc1OC (stereo not drawn) | 23 nM | 
17 | CC(C(=O)NC1CCCC1)N(C(=O)Cn1nnc(-c2ccc3c(c2)OC(F)(F)O3)n1)C1CCCCC1 (stereo not drawn) | 230 nM | 

Row | SMILES | IC50 [1] | further results
18 | COc1ccc(-c2nnn(CC(=O)N(C3CC3)C(C)C(=O)NC3CCCC3)n2)cc1OC (stereo not drawn) | 7500 nM | 
19 | COc1ccc(-c2nnn(CC(=O)N(C3CCCCC3)C(C)C(=O)NC3CC3)n2)cc1OC (stereo not drawn) | 420 nM | 
20 | CC(C(=O)NC1CCCC1)N(C(=O)Cn1nnc(-c2ccccc2)n1)C1CCCCC1 (stereo not drawn) | 370 nM | 
21 | COc1ccc(-c2nnn(CC(=O)N(C3CCCCC3)C(C)C(=O)N(C)C3CCCC3)n2)cc1OC (stereo not drawn) | 1600 nM | 
22 | COc1ccc(-c2nc(CC(=O)N(C3CCCCC3)C(C)C(=O)NC3CCCC3)cs2)cc1OC (stereo not drawn) | 6300 nM | 
23 | COc1ccc(-c2nnn(CC(=O)N(C3CCCC3)C(C)C(=O)NC3CCCC3)n2)cc1OC (stereo not drawn) | 110 nM | 
24 | CC(C(=O)NC1CCCC1)N(C(=O)Cn1nnc(-c2ccccc2F)n1)C1CCCCC1 (stereo not drawn) | 620 nM | 
25 | COCC(=O)N1CCc2cc(-c3csc(NC(=O)c4cc(OC)cc(OC)c4)n3)ccc21 |  | solubility kinetic at 24 h, 100 µM [2]: 0.57 µM (≈ 0.259 µg/mL)
26 | COc1cccc(-c2nnn(CC(=O)N(C3CCCCC3)C(C)C(=O)NC3CCCC3)n2)c1 (stereo not drawn) | 180 nM | 
27 | COc1ccccc1-c1nnn(CC(=O)N(C2CCCCC2)C(C)C(=O)NC2CCCC2)n1 (stereo not drawn) | > 25000 nM | 
28 | C[C@H](C(=O)NC1CCCC1)N(C(=O)Cn1nnc(-c2ccc3c(c2)OCO3)n1)C1CCCCC1 | 17 nM | solubility kinetic at 24 h, 100 µM [2]: 28 µM (≈ 13.1 µg/mL); EC50 [4]: 270 nM; remaining at 5 h, 5 µM [5]: > 99%; inhibition (CHO [6]): inactive; remaining at 5 h, 5 µM [7]: > 99%; remaining at 1 h, 1 µM [8]: < 1%; remaining at 1 h, 1 µM [9]: < 1%
29 | COc1ccc(-c2nnn(CC(=O)N(C)C(C)C(=O)NC3CCCC3)n2)cc1OC (stereo not drawn) | 19000 nM | 
30 | COc1ccc(-c2nnn(CC(=O)N(C3CCN(C)CC3)C(C)C(=O)NC3CCCC3)n2)cc1OC (stereo not drawn) | > 25000 nM | 
31 | CC(C(=O)NC1CCCC1)N(C(=O)Cc1ccccc1)C1CCCCC1 (stereo not drawn) | 37000 nM | 
32 | CC(C(=O)NC1CCCC1)N(C(=O)Cn1nnc(-c2ccc(F)cc2)n1)C1CCCCC1 (stereo not drawn) | 130 nM | 
33 | COc1ccc(-c2nnn(CC(=O)N(CC3CCCCC3)C(C)C(=O)NC3CCCC3)n2)cc1OC (stereo not drawn) | 1600 nM | 
34 | CC(C(=O)NC1CCCC1)N(C(=O)Cn1nnc(-c2ccc(Cl)c(Cl)c2)n1)C1CCCCC1 (stereo not drawn) | 180 nM | 
